# Data reported in article PMC6619336 (Clinical Pharmacology in Drug Development, 2018).
# Like-named read-outs stand apart in the source and are kept apart here. Marks after values point to notes of the source that are not given here.
# Columns and labels:
# [1] = 300‐mg dose (capsule); mean ± SD; study 15L‐CL‐002; cited from earlier work
# [2] = 300‐mg dose (capsule); mean ± SD; study 15L‐CL‐001; cited from earlier work
# [3] = subjects with severe renal impairment; cited from earlier work
# [4] = subjects with moderate hepatic impairment; cited from earlier work
# [5] = tested on: VZV; details: preclinical studies; cited from earlier work
# [6] = Safety and tolerability of single-dose amenamevir in healthy volunteers; type: in vivo, human; details: single 200 mg dose; for subjects with treatment‐emergent AEs: 6 subjects dosed
# Outline: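 Six healthy men aged 18–65 years received one fasted oral 200 mg dose and were monitored from screening through admission, discharge and a post-study visit. Adverse events were collected from spontaneous reports and non-leading questioning, coded with MedDRA v10.0, and graded for severity and treatment relation. Checks covered blood pressure, heart rate, ECG, physical examination, chemistry, hematology, urinalysis, serology and drug/alcohol screens.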
# [7] = healthy volunteers, cited from earlier work
# [8] = type: in vivo, human
# Outline: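 Six healthy men were dosed fasted, orally, once at 200 mg of 14C-labelled test compound (1.8 MBq) in water with 8% hydroxypropyl-β-cyclodextrin. Blood was drawn predose and from 15 min to 72 h, kept on ice, and spun at 1500g for 10 min at 4 °C within 30 min. Plasma radioactivity was read by liquid scintillation and parent by LC-MS/MS. Parameters were noncompartmental, with values below LLOQ set to zero.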
# [9] = type: in vivo, human; remark: listed apart in the source
# Outline: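 Healthy men (n = 6) got one fasted oral 200 mg dose of 14C-labelled test compound (1.8 MBq) in water with 8% hydroxypropyl-β-cyclodextrin. Urine and feces were collected for 8 days. Expired air was sampled predose to 72 h and trapped in 1 N hyamine hydroxide with phenolphthalein. Urine and feces were homogenized, and radioactivity was read by liquid scintillation. Urinary parent was measured by LC-MS/MS. CL_R = Ae/AUC over the largest common quantifiable interval.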
# [10] = Metabolic profiling of 14C-amenamevir in plasma, urine and feces; type: in vivo, human; details: single oral 200 mg
# Outline: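 After one fasted oral 200 mg dose of 14C-labelled test compound in 8% hydroxypropyl-β-cyclodextrin, healthy men gave plasma predose and at 0.5, 1, 2, 4, 6, 8, 10 and 12 h. Urine and fecal homogenates (stored at −70 °C) were also collected. Radiochromatograms were run by HPLC for all matrices. Urine and fecal metabolites were identified by LC-MS/MS.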
# [11] = single 300‐mg (capsule) dose, day 1 of administration; study 15L‐CL‐003; cited from earlier work
# [12] = tested on: cytochrome P450 (CYP) 3A; details: cited from earlier work
# [13] = ^14C‐radioactivity in plasma, single oral 200 mg, n = 6, mean ± SD
# [14] = ^14C‐radioactivity in whole blood, single oral 200 mg, n = 6, mean ± SD
# [15] = ^14C‐radioactivity, single oral 200 mg
# [16] = single oral 200 mg, n = 5, mean ± SD, 8 days of sampling
structure (smiles),measurement,setting,value
Cc1cccc(C)c1N(CC(=O)Nc1ccc(-c2ncon2)cc1)C(=O)C1CCS(=O)(=O)CC1 [Amenamevir],half‐life,[1],7.85 ± 1.62 h
same,peak concentration of drug in blood plasma,[1],1093 ± 201 ng/mL
same,half‐life,[2],6.88 ± 0.56 h
same,peak concentration of drug in blood plasma,[2],1040 ± 264 ng/mL
same,renal clearance in severe renal impairment,[3],reduced renal clearance
same,pharmacokinetic profile in moderate hepatic impairment,[4],not significantly altered
same,activity against VZV compared with acyclovir and valacyclovir,[5],more potent than acyclovir and valacyclovir
same,"clinical laboratory evaluations, vital signs, electrocardiogram recordings",[6],No clinically important abnormalities
same,"deaths, serious AEs, or AEs resulting in discontinuation",[6],"No deaths, serious AEs, or AEs resulting in discontinuation were reported"
same,subjects with treatment‐emergent AEs,[6],3
same,subjects with treatment‐emergent AEs,[6]; listed as amenamevir,Three
same,severity of AEs,[6]; all 3 AEs,mild
same,safety and tolerability,"[6]; healthy male subjects, n = 6",safe and well tolerated
same,dose proportionality of pharmacokinetics,[7],less than dose proportional
same,safety and tolerability,[7]; single doses of 5 to 2400 mg or 300 to 600 mg/day for 7 days,safe and well tolerated
same,AUCinf,[8]; [13],"10,997 ± 2530 ng · h/mL"
same,AUClast,[8]; [13],"10,076 ± 2912 ng · h/mL"
same,Cmax,[8]; [13],1041 ± 324 ng/mL
same,t½,[8]; [13],8.03 ± 0.81 h
same,tmax,"[8]; ^14C‐radioactivity in plasma, single oral 200 mg, n = 6, median (range)",1.00 (1.00–3.02) hours
same,AUCinf,[8]; [14],"10,425 ± 2265 ng · h/mL"
same,AUClast,[8]; [14],8530 ± 2263 ng·h/mL
same,Cmax,[8]; [14],919 ± 284 ng/mL
same,t½,[8]; [14],9.19 ± 2.13 h
same,tmax,"[8]; ^14C‐radioactivity in whole blood, single oral 200 mg, n = 6, median (range)",1.00 (1.00–2.00) hours
same,Whole blood:plasma ratio of AUCinf,[8]; [15],0.951
same,Whole blood:plasma ratio of AUClast,[8]; [15],0.852
same,Whole blood:plasma ratio of Cmax,[8]; [15],0.885
same,AUC(0-inf),"[8]; human, plasma, po, 200 mg",8820 ± 2510 ng·h/mL
same,AUC(0-t),"[8]; human, plasma, po, 200 mg",8690 ± 2490 ng·h/mL
same,Cmax,"[8]; human, plasma, po, 200 mg",1020 ± 404 ng/mL
same,half-life,"[8]; human, plasma, po, 200 mg",7.65 ± 0.49 h
same,tmax,"[8]; human, plasma, po, 200 mg",1.5 h
same,CL renal,"[9]; human, urine and plasma, po, 200 mg",40.7 mL/min
same,dose eliminated by 168 hours after the dose,[9]; single oral 200 mg,> 95%
same,Ae expired air (cumulative recovery of ^14C‐radioactivity),"[9]; single oral 200 mg, N = 6, listed as 14C‐amenamevir",0%
same,Ae urine (cumulative recovery of ^14C‐radioactivity),"[9]; single oral 200 mg, N = 6, mean ± SD, 8 days of sampling",20.6 ± 4.0%
same,Ae feces (cumulative recovery of ^14C‐radioactivity),[9]; [16],74.6 ± 3.0 ^a %
same,Ae total (cumulative recovery of ^14C‐radioactivity),[9]; [16],95.3%
same,Ae total (cumulative recovery of ^14C‐radioactivity),"[9]; single oral 200 mg, n = 5, mean ± SD, 8 days of sampling, listed as 14C‐amenamevir",95.3 ± 1.8 ^a %
same,Cumulative Aelast (amenamevir excreted into urine),"[9]; unchanged amenamevir in urine by LC‐MS/MS, single oral 200 mg, N = 6, mean ± SD",20.9 ± 5.5 mg
same,share of the administered dose in feces,[10]; feces 0 to 72 hours after the dose,< 0.1%
same,share of the total radioactivity in plasma,[10]; plasma samples 0.5 to 12 hours after the dose,80%
same,share of the total radioactivity excreted in urine,[10]; urine 0–48 hours after the dose,approximately 55%
same,drug excreted in the urine,[11],11.07%
same,renal clearance,[11],2.45 L/h
same,relation to CYP3A,[12],both a substrate and inducer
